In article PMC3806060 (Journal of medicinal chemistry, 2013):
“Also recorded” adds a separate entry of the source. Read-outs that look alike come from different tables or passages of the source.

Legend:
[1] = molecular target: T1, Bcl-2 (Homo sapiens, UniProt P10415); conditions: read-out: Ki, binding to Bcl-2; cited from earlier work
[2] = molecular target: T2, Bcl-xL (Homo sapiens, UniProt Q07817); conditions: read-out: Ki, binding to Bcl-xL; cited from earlier work
[3] = cited from earlier work
[4] = test system: H146 small-cell lung cancer cell line; assay: Cell growth inhibition assay; format: cell-based, Human
[5] = test system: H146 small-cell lung cancer xenograft; conditions: 25 mg/kg, i.v., 5 days per week for 2 weeks; cited from earlier work
[6] = test system: animal model of human cancer; conditions: cited from earlier work
[7] = molecular target: T1, Bcl-2; assay: FP based competitive binding assay, Bcl-2; conditions: for Times less potent than compound 4 in binding to Bcl-2: versus 4
[8] = molecular target: T2, Bcl-xL; assay: FP based competitive binding assay, Bcl-xL; conditions: versus 8
How it was run: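 Competitive fluorescence-polarization assay for Bcl-xL: pre-incubated Bcl-xL (10 nM) and fluorescent probe (2 nM) with serial dilutions of test compound, room temperature, 2 h, gentle shaking. Millipolarization plotted against total compound concentration. IC50 obtained by nonlinear regression; Ki calculated from IC50.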

[9] = molecular target: Mcl-1 (Homo sapiens, UniProt Q07820); assay: FP based competitive binding assay, Mcl-1; conditions: at concentrations as high as 2 μM
[10] = test system: H146 xenograft tumors; assay: Western blot of H146 xenograft tumor tissue for cleavage of PARP and caspase-3; format: in vivo, SCID mice; conditions: single dose 15 mg/kg i.v., 3 and 6 h time points
How it was run: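 SCID mice carried subcutaneous H146 xenografts (5 × 10^6 cells with Matrigel) of approximately 100 mm3. They received a single 15 mg/kg i.v. dose of test compound or vehicle. Tumors were harvested at 3, 6 or 24 h, and western blot measured total and cleaved PARP and caspase-3.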

[11] = test system: H146 small-cell lung cancer xenograft; assay: Antitumor efficacy in the H146 xenograft tumor model; format: in vivo, SCID mice; conditions: for Antitumor activity / Tumor regression: daily, 5 days a week for 2 weeks
How it was run: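 Subcutaneous dorsal xenografts in SCID mice: 5 × 10^6 H146 cells with Matrigel, one tumor per mouse. At 100–150 mm3 (mean 126 mm3), animals randomized into groups of 8. Vehicle or test compound given i.v. at 15 mg/kg, daily, 5 days/week for 2 weeks. Tumor size and body weight measured 3×/week during and 2×/week after dosing. Data are mean tumor volume ± SEM; two-way ANOVA and unpaired two-tailed t test, P < 0.05.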

[12] = test system: small-cell lung cancer cell lines; format: cell-based, Human; conditions: for IC50: Homo sapiens
How it was run: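 H146, H1963, H187 and H1417 small-cell lung cancer lines were maintained in RPMI-1640 with 10% FBS. Cells were exposed to various concentrations of test compound for 4 days. WST-8 was added for a further 1–2 h and absorbance read at 450 nm. IC50 was calculated against untreated cells, with at least three independent experiments per line.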

Sequence of Mcl-1 (Q07820 whole entry): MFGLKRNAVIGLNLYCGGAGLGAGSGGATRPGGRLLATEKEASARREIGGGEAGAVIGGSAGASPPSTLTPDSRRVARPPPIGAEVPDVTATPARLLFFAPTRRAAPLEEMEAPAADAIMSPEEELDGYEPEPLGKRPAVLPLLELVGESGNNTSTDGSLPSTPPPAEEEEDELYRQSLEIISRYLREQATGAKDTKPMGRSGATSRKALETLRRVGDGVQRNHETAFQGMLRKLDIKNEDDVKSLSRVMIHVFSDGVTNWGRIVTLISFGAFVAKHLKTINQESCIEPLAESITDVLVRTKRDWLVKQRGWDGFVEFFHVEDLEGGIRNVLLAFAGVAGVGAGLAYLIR
T1 sequence (P10415 whole entry): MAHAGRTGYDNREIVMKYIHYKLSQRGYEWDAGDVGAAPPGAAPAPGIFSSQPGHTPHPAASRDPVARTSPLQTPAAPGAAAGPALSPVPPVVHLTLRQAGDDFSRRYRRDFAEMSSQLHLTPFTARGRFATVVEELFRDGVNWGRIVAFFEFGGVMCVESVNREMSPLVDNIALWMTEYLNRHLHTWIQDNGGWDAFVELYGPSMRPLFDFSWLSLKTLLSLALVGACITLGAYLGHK
T2 sequence (Q07817 whole entry): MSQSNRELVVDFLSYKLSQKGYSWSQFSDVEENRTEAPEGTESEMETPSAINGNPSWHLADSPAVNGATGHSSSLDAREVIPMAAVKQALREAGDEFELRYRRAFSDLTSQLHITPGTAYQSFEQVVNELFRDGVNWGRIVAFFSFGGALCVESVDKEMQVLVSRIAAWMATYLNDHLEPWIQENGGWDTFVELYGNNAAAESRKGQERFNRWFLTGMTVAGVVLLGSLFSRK

## Cc1c(C(=O)O)c(-c2cccc(N3CCN(c4ccc(NS(=O)(=O)c5ccc(N[C@H](CCN(C)C)CSc6ccccc6)c([N+](=O)[O-])c5)cc4)CC3)c2)c(-c2ccc(Cl)cc2)n1C [Compound 4]
[1]
  Ki: < 1 nM
[2]
  Ki: < 1 nM
[3]
  Chemical stability: excellent chemical stability

## CCn1c(C)c(C(=O)O)c(-c2cccc(N3CCN(c4ccc(NS(=O)(=O)c5ccc(N[C@H](CCN(C)C)CSc6ccccc6)c([N+](=O)[O-])c5)cc4)CC3)c2)c1-c1ccc(Cl)cc1 [Compound 5]
[4]; versus 4
  Times more potent than compound 4 in H146 cell growth inhibition: 8 times
[1]
  Ki: < 1 nM
[2]
  Ki: < 1 nM
[5]
  Antitumor activity in H146 xenograft model: failed to achieve long-lasting tumor regression
[3]
  Chemical stability: excellent chemical stability

## CCn1c(C)c(C(=O)O)c(-c2cccc(N3CCN(c4ccc(NS(=O)(=O)c5ccc(N[C@H](CCN6CCC(O)CC6)CSc6ccccc6)c(S(=O)(=O)C(F)(F)F)c5)cc4)CC3)c2)c1-c1ccc(Cl)cc1 [Compound 6, BM-957]
[1]
  Ki: < 1 nM
[2]
  Ki: < 1 nM
[6]
  Tumor regression: achieved tumor regression

## Cc1c(C(N)=O)c(-c2cccc(N3CCN(c4ccc(NS(=O)(=O)c5ccc(N[C@H](CCN(C)C)CSc6ccccc6)c([N+](=O)[O-])c5)cc4)CC3)c2)c(-c2ccc(Cl)cc2)n1C [Compound 9, (R)-5-(4-Chlorophenyl)-4-(3-(4-(4-(4-(4-(dimethylamino)-1-(phenylthio)butan-2-ylamino)-3-nitrophenylsulfonamido)phenyl)piperazin-1-yl)phenyl)-1,2-dimethyl-1H-pyrrole-3-carboxamide]
[7]; versus 8
  Times less potent than compound 8 in binding to Bcl-2: 4 times
[8]
  Times less potent than compound 8 in binding to Bcl-xL: 2 times
[4]; versus 8
  Times less potent than compound 8 in H146 cell growth inhibition: 6 times

## Cc1c(Cl)c(-c2cccc(N3CCN(c4ccc(NS(=O)(=O)c5ccc(N[C@H](CCN(C)C)CSc6ccccc6)c([N+](=O)[O-])c5)cc4)CC3)c2)c(-c2ccc(Cl)cc2)n1C [Compound 13, (R)-N-(4-(4-(3-(4-Chloro-2-(4-chlorophenyl)-1,5-dimethyl-1H-pyrrol-3-yl)phenyl)piperazin-1-yl)phenyl)-4-(4-(dimethylamino)-1-(phenylthio)butan-2-ylamino)-3-nitrobenzenesulfonamide]
[7]
  Times less potent than compound 4 in binding to Bcl-2: 100 times
[4]; versus 4
  Times less potent than compound 4 in H146 cell growth inhibition: > 100 times

## Cc1c(C(F)(F)F)c(-c2cccc(N3CCN(c4ccc(NS(=O)(=O)c5ccc(N[C@H](CCN(C)C)CSc6ccccc6)c([N+](=O)[O-])c5)cc4)CC3)c2)c(-c2ccc(Cl)cc2)n1C [Compound 14, (R)-N-(4-(4-(3-(2-(4-Chlorophenyl)-1,5-dimethyl-4-(trifluoromethyl)-1H-pyrrol-3-yl)phenyl)piperazin-1-yl)phenyl)-4-(4-(dimethylamino)-1-(phenylthio)butan-2-ylamino)-3-nitrobenzenesulfonamide]
[7]
  Times less potent than compound 4 in binding to Bcl-2: 100 times
[4]; versus 4
  Times less potent than compound 4 in H146 cell growth inhibition: > 100 times

## Cc1c(C#N)c(-c2cccc(N3CCN(c4ccc(NS(=O)(=O)c5ccc(N[C@H](CCN(C)C)CSc6ccccc6)c([N+](=O)[O-])c5)cc4)CC3)c2)c(-c2ccc(Cl)cc2)n1C [Compound 15, (R)-N-(4-(4-(3-(2-(4-Chlorophenyl)-4-cyano-1,5-dimethyl-1H-pyrrol-3-yl)phenyl)piperazin-1-yl)phenyl)-4-(4-(dimethylamino)-1-(phenylthio)butan-2-ylamino)-3-nitrobenzenesulfonamide]
[7]
  Times less potent than compound 4 in binding to Bcl-2: > 10 times
[4]; versus 4
  Times less potent than compound 4 in H146 cell growth inhibition: 8 times

## CCn1c(C)c(C(=O)NS(C)(=O)=O)c(-c2cccc(N3CCN(c4ccc(NS(=O)(=O)c5ccc(N[C@H](CCN(C)C)CSc6ccccc6)c([N+](=O)[O-])c5)cc4)CC3)c2)c1-c1ccc(Cl)cc1 [Compound 31, (R)-5-(4-Chlorophenyl)-4-(3-(4-(4-(4-(4-(dimethylamino)-1-(phenylthio)butan-2-ylamino)-3-nitrophenylsulfonamido)phenyl)piperazin-1-yl)phenyl)-1-ethyl-2-methyl-N-(methylsulfonyl)-1H-pyrrole-3-carboxamide]
[9]
  Binding to Mcl-1: no appreciable binding
[10]
  Cleavage of PARP and caspase-3 in H146 tumor tissue: robust cleavage of PARP and caspase-3
[11]; 15 mg/kg i.v.
  Antitumor activity: strong antitumor activity
  Tumor regression: partial tumor regression

## Cc1c(C(=O)NS(C)(=O)=O)c(-c2cccc(N3CCN(c4ccc(NS(=O)(=O)c5ccc(N[C@H](CCN(C)C)CSc6ccccc6)c([N+](=O)[O-])c5)cc4)CC3)c2)c(-c2ccc(Cl)cc2)n1C(C)C [Compound 32, (R)-5-(4-Chlorophenyl)-4-(3-(4-(4-(4-(4-(dimethylamino)-1-(phenylthio)butan-2-ylamino)-3-nitrophenylsulfonamido)phenyl)piperazin-1-yl)phenyl)-1-isopropyl-2-methyl-N-(methylsulfonyl)-1H-pyrrole-3-carboxamide]
[9]
  Binding to Mcl-1: no appreciable binding; also recorded: does not show any appreciable binding
[12]; read-out: IC50, cancer cell growth inhibition
  IC50: 1 to 2 nM
[12]; read-out: IC50, cell growth inhibition
  IC50: 1 to 2.3 nM
[12]; versus 1, each of H1963, H187, H1417, based on IC50
  Times more potent than compound 1 in cell growth inhibition: > 50 times
[12]; versus 2, each of H1963, H187, H1417, based on IC50
  Times more potent than compound 2 in cell growth inhibition: > 10 times
[10]
  Cleavage of PARP and caspase-3 in H146 tumor tissue: robust cleavage of PARP and caspase-3
[11]; 15 mg/kg i.v.
  Antitumor activity: strong antitumor activity
  Tumor regression: rapid, complete and durable tumor regression; also recorded: rapid, complete and persistent tumor regression
[11]; H146 xenograft efficacy study, 15 mg/kg i.v., during or after treatment
  Weight loss: < 5%
[11]; day 62, 18 days after end of treatment, 15 mg/kg i.v.
  Mice with measurable tumors, of 8 treated: none
[11]; day 117, 8 mice, 130 mm^3 at start of treatment (day 33)
  Average tumor size: 47 mm^3
[11]; day 117, 74 days after end of treatment, 8 mice, 15 mg/kg i.v.
  Mice without measurable tumors: 50%
